Screening results from PubChem BioAssay.
This is a sample that favours compounds with a hit; in the whole collection about 3.5% have one here.
MrgX1 antag – human MrgX1 receptor antagonism, primary screen; Q96LB2; MRGX1-HEK293 calcium flux, Fluo-4, BAM8-22 antagonism; active compounds read low; B-score at 10 µM; 1.3% of 310,000 active; AID 588676;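 active means calcium-response B-score plate-corrected more than 3 library SD below zero, starting fluorescence within 5 deviations, no agonist response on first addition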;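 further: peak minus trough fluorescence over baseline after final BAM8-22 challenge near maximal dose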
Target sequence (Q96LB2 whole entry, looked up): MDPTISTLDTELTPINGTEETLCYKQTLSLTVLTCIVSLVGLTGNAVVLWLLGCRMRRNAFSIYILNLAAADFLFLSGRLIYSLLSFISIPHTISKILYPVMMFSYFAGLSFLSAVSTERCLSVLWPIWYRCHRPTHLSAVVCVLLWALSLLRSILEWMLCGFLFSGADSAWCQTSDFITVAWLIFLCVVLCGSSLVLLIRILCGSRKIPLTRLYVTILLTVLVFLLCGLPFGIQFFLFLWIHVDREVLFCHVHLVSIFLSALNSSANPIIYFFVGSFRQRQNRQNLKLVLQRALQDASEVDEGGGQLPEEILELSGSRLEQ
MrgX1 ag – agonists of human MrgX1 receptor. 0.44% of 310,000 active. Q96LB2. MrgX1-HEK293 cells, Fluo-4 calcium fluorescence, agonist mode; active compounds read high. B-score at 10 µM;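 active means calcium response B-score plate-corrected fluorescence ratio at least 3 library SD, with starting fluorescence B-score inside 5 SD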
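System – MrgX1-expressing HEK293 cells · Incubation – cells plated overnight, dye loaded 0.5 h 37 °C, 0.5 h room temperature · Technique – kinetic Fluo-4 NW fluorescence of intracellular calcium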
RGS4 act – RGS4 potentiation or activation. B-score at 10 µM. HEK293 M3R/inducible RGS4, carbachol calcium flux Fluo4; active compounds read low. 0.92% of 310,000 active. AID 463111;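 active means B-score of the integrated calcium signal more than 4 SD below the library mean, with starting fluorescence not abnormally high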;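 further: negative B-score means reduced calcium response which marks RGS4 activation or potentiation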
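test system = M3R-expressing HEK293 line, RGS4 induced by doxycycline | probe or stimulus = carbachol at ECmax as muscarinic agonist stimulus | timing = dye loading 30 min 37 °C, buffer rest 30 min RT | signal = calcium dye Fluo4 fluorescence | evaluation = B score from integrated fluorescence ratio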
MrgX1 allo act – allosterically activates human MrgX1 receptor signaling; Q96LB2; MrgX1-HEK293, Fluo-4 calcium flux, FDSS; active compounds read high; B-score at 10 µM; 0.63% of 310,000 active; AID 588675;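 active means plate-corrected calcium response at least 3 library SD above typical, normal starting fluorescence, not activating the receptor alone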;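 further: compound read alongside a low EC10 to EC30 dose of BAM8-22 agonist; peak minus trough fluorescence over baseline measured at the second addition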
RGS4 block – human RGS4 inhibition. P49798. HEK293 M3R/RGS4 inducible, Fluo-4 calcium flux; active compounds read high; triggered by carbachol at its EC20. B-score at 10 µM. 0.45% of 310,000 active;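 active means B-score, a plate-corrected calcium signal, over three deviations above library mean, with baseline fluorescence within five deviations of library mean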;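 further: RGS4 expression induced by doxycycline in cells with stable M3 receptor; B-score is computed from the integrated fluorescence ratio over baseline after carbachol; higher B-score means a larger calcium signal and so more RGS4 inhibition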
Target sequence (P49798 whole entry, looked up): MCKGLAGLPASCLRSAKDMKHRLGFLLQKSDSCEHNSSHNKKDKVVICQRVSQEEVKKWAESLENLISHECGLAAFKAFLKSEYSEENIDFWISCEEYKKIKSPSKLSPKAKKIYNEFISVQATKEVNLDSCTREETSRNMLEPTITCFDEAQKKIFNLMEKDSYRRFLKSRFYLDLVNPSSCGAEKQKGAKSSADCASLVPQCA
MrgX1 ant reconf – confirmation of human MrgX1 receptor antagonists; shares compounds with MrgX1 antag; MrgX1-HEK293, BAM8-22 calcium flux, Fluo-4; active compounds read low; remaining BAM8-22 calcium response % of control (active compounds read low), % at 10 µM; 19% of 2,300 active; AID 602420;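 active means remaining agonist calcium response no higher than 100% minus 3 SD of agonist-only control wells, with starting fluorescence near control levels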;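 further: agonist BAM8-22 given at a near maximal EC90 to ECmax level; peak minus minimum fluorescence divided by baseline after agonist addition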
HEK293 Ca flux – counter-screen for MrgX1 antagonists: effect in parental HEK293 cells; 2% of 4,000 active; AID 624111; Fluo-4 calcium fluorescence, FDSS; fluorescence ratio F(max-min)/F0 at 10 µM; shares compounds with MrgX1 antag;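 active means duplicate-averaged calcium fluorescence ratio at least three times the standard deviation of buffer wells, a nonspecific response in parental cells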
HEK293 Ca counter – activity in parental HEK293 cells without MrgX1; fluorescence ratio F(max-min)/F0 at 10 µM; 0.4% of 4,000 active; AID 624114; shares compounds with MrgX1 antag; parental HEK293 calcium flux, Fluo-4 fluorescence ratio; active compounds read high;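 active means calcium fluorescence ratio, averaged over duplicates, at least 3 SD of the buffer-well ratio, meaning a nonspecific response in receptor-free cells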;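 further: untransfected parental HEK293 lacking MrgX1 used as counterscreen for MrgX1 allosteric activators; fluorescence change taken during the second addition on a kinetic imager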
HEK293 Ca cntr2 – counter-screen for MrgX1 activators: effect in parental HEK293 cells. fluorescence ratio F(max-min)/F0 at 10 µM. 8.7% of 4,000 active. Fluo-4 calcium fluorescence (FDSS); active compounds read high. shares compounds with MrgX1 antag;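 active means calcium fluorescence ratio at least three times the spread of buffer wells, meaning a non-specific response in parental cells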
A number is an active result; 0 = inactive; - = no result shown.

SMILES	MrgX1 antag	MrgX1 ag	RGS4 act	MrgX1 allo act	RGS4 block	MrgX1 ant reconf	HEK293 Ca flux	HEK293 Ca counter	HEK293 Ca cntr2
COc1cc(C2C(C#N)=C(C)NC(C)=C2C#N)cc(OC)c1OC	0	0	0	0	0	-	-	-	-
CCN(Cc1ccccc1)S(=O)(=O)c1ccc2oc(C(=O)O)c(C)c2c1	-5.19	0	0	0	0	0	0	0	0
COc1ccc(CNC(=O)[C@H](Cc2ccccc2)NC(=O)C2CCNCC2)cc1	0	0	0	0	0	-	-	-	-
CC(C)(Oc1ccc(Cl)cc1)C(=O)NCC(c1ccco1)N1CCCCC1 (stereo not drawn)	-4.8	0	0	0	0	0	0	0	0
COc1ccc(NC(=O)Nc2ccc(CC(=O)O)cc2)cc1	0	0	0	0	0	-	-	-	-
CC(OC(=O)CCN=C1NS(=O)(=O)c2ccccc21)C(=O)N(C)c1ccccc1 (stereo not drawn)	-11	0	0	0	0	0	0	0	0
CCOC(=O)c1cnc2ccccc2c1Nc1ccc2c(c1)OCCO2	-5.5	0	0	0	0	0	0	0	0
S=c1nc(-c2ccccc2Br)[nH][nH]1	-6.1	0	0	0	0	0	0	0	0
COc1ccc(C(CNC(=O)C(C)(C)Oc2ccc(Cl)cc2)N2CCCCC2)cc1 (stereo not drawn)	0	0	0	0	0	-	-	-	-
COc1ccc2c(c1)[nH]c1c(N3CCSCC3)ncnc12	-11.8	0	0	0	0	49.7%	0	0	0
Cc1c(CC(=O)N2CCC(C(=O)O)CC2)c(=O)oc2cc3c(cc12)CCC1(CCCCC1)O3	0	0	0	0	0	-	-	-	-
Cc1cn2c(=O)c(C(=O)NCc3ccc4c(c3)OCO4)cnc2s1	0	0	0	0	0	-	-	-	-
Clc1ccc(-n2nnnc2-c2ccccc2)cc1	0	0	-	0	-	-	-	-	-
Cc1ccc(CNC(=S)NC2CCC(C(C)(C)C)CC2)cc1 (stereo not drawn)	-6.3	0	0	0	0	63%	0	0	0
Nc1nnnn1/N=C/c1cc(Cl)ccc1O	0	0	0	0	0	-	-	-	-
CCC(=O)N1CCc2cc(Br)cc(S(=O)(=O)CC(=O)OC)c21	-5.9	0	0	0	0	0	0	0	0
CSc1nc2ccccc2cc1/C=C(\C#N)c1ccccc1	0	0	0	0	0	-	-	-	-
OC1(c2ccccc2F)CCN(Cc2nnnn2Cc2ccc(F)cc2)CC1	0	0	0	0	0	-	-	-	-
Cc1ccc(NC(=O)CC2Oc3ccc(C)cc3NC2=O)c(C)c1 (stereo not drawn)	0	0	0	0	0	-	-	-	-
CC1=NN(C(N)=S)C(=O)C1N=Nc1ccccc1C(=O)O (stereo not drawn)	0	0	0	0	0	-	-	-	-
COC(=O)c1c(C)oc(C)c(C(=O)OC)c1=O	-6.99	0	0	0	0	0	0	0	0
COCCCn1c(O)c(/C=C2\N=C(C#N)C(=Nc3ccc(C)cc3)O2)sc1=S	-11	0	0	0	0	0	0	0	0
COc1ccc(Cl)cc1C(=O)NCC(c1ccco1)N1CCCC1 (stereo not drawn)	-5.2	0	0	0	0	0	0	0	0
COc1cccc(C(=O)COc2ccc3c(C)cc(=O)oc3c2)c1	-5.1	0	0	0	0	83%	0	0	0
Cc1noc(C)c1CSc1ncnc2ccccc12	-7.66	0	0	0	0	0	0	0	0
SMILES	MrgX1 antag	MrgX1 ag	RGS4 act	MrgX1 allo act	RGS4 block	MrgX1 ant reconf	HEK293 Ca flux	HEK293 Ca counter	HEK293 Ca cntr2
CC(=O)c1sc(NC(=O)CN2C(=O)NC3(CCCC3)C2=O)nc1-c1ccccc1	-6.39	0	0	0	0	0	0	0	0
COc1ccc(-c2nc3ccccc3nc2-c2ccccc2)cc1OC	0	0	0	0	0	-	-	-	-
CSc1nc2ccc3nc(NC(=O)c4ccccc4)sc3c2s1	-7.4	0	0	0	0	0	0	0	0
CC(C)=CCc1c2c(c3occ(-c4ccc(O)cc4)c(=O)c3c1O)C=CC(C)(C)O2	0	0	0	0	0	-	-	-	-
O=C(Nc1ccc(NC(=O)c2ccccc2Cl)nc1)c1ccco1	0	0	0	0	0	-	-	-	-
COc1cccc(OCc2cc(C(=O)NCc3cnc4ccccn34)no2)c1	0	0	0	0	0	-	-	-	-
Cc1cccc(N(C)c2ncnc3onc(-c4ccc(F)cc4)c23)c1C	0	0	0	0	0	-	-	-	-
COc1ccc(CN2CN=C(Nc3nc4ccccc4s3)NC2)cc1	-7.5	0	0	0	0	57%	0	0	0
Cc1cc(Nc2ccccc2)nc(NCc2ccccc2)n1	0	0	0	0	0	-	-	-	-
Cc1cc(=O)n2c3ccccc3n(CC(O)CN3CCCC3)c2c1C#N (stereo not drawn)	-5.3	0	0	0	0	0	0	0	0
COc1ccc(SCCc2nnc(-c3ccccc3)o2)cc1	-7.8	0	0	0	0	0	0	0	0
COc1cccc(O)c1CN1CCC(n2nccc2NC(=O)c2ccc3c(c2)OCO3)CC1	0	0	0	0	0	-	-	-	-
COc1cc(C)c(S(=O)(=O)NC2CC(C)(C)NC(C)(C)C2)cc1C	-8.31	0	0	0	0	0	0	0	0
CCOc1ccc(NC(=S)NC(=O)C2CCCC2)cc1	-5.38	0	0	0	0	0	0	0	0
COc1ccc(CCNc2oc(COc3ccccc3F)nc2C#N)cc1OC	0	0	-	0	-	-	-	-	-
COCCn1c(=S)[nH]c2cc(OC)c(OC)cc2c1=O	-9.07	0	0	0	0	0	0	0	0
COc1ccc(OC)c(NC(=O)Nc2nnc(N3CCCCC3C)s2)c1 (stereo not drawn)	0	0	0	0	0	-	-	-	-
CC(C)Oc1ccc2c(c1)OC(c1ccccc1)(C(F)(F)F)NC2=O (stereo not drawn)	-5.8	0	0	0	0	0	0	0	0
CCc1ccc(S(=O)(=O)/N=C2\C=C(Nc3ccc(C(=O)O)cc3)C(=O)c3ccccc32)cc1	-7.7	0	0	0	0	85%	0	0	0
CSCC[C@H](NC(=O)[C@H](Cc1ccccc1)n1c(=O)[nH]c2ccccc2c1=O)C(=O)N1CCC(C(=O)O)CC1	0	0	0	0	0	-	-	-	-
